Results reported in ChEMBL document CHEMBL3352280, “Modulation of cAMP-specific PDE without emetogenic activity: new sulfide-like PDE7 inhibitors” (J Med Chem, 2014).
Calls of active or inactive are those of the source. The calls are words filed in the database; no cut-off is given here.

Key:
[1] = molecular target: T1, High affinity 3',5'-cyclic-AMP phosphodiesterase 7A (Homo sapiens, UniProt Q13946); test: Inhibition of human recombinant PDE7A1 assessed as inhibition of hydrolysis of [3H]cAMP after 20 mins by scintillation proximity assay
T1 sequence (Q13946 whole entry): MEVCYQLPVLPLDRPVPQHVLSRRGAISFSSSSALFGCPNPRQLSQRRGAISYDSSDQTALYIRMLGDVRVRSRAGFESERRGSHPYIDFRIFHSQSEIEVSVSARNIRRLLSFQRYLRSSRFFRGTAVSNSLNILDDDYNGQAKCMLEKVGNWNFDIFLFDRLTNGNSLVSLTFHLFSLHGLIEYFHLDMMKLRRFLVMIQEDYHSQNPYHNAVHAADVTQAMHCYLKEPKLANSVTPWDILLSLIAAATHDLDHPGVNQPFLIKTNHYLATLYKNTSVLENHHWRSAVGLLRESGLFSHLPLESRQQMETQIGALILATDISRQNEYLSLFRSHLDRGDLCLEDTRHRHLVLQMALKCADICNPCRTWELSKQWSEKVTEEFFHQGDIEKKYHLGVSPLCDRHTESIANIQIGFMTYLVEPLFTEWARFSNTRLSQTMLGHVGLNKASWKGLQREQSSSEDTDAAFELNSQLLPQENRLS
Procedure, shortened: (§1)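 Scintillation proximity assay with human recombinant enzyme: PDE7A1 0.02 U, PDE3A 0.02 U, PDE7B 0.5 U, PDE8A 0.5 U. Enzyme incubated with 5 nCi [3H]cAMP and inhibitor in kit buffer for 20 min at 30 °C. SPA beads added and shaken 1 h at room temperature, settled 30 min, radioactivity counted.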

[2] = molecular target: T1, High affinity 3',5'-cyclic-AMP phosphodiesterase 7A; test: Inhibition of human recombinant PDE7A1 assessed as inhibition of hydrolysis of [3H]cAMP at 10 uM after 20 mins by scintillation proximity assay; procedure, shortened: as §1
Phosphodiesterase 7 = Phosphodiesterase 7 (Homo sapiens, UniProt Q13946+Q9NP56); test: Inhibition of PDE7 (unknown origin); format: protein assay
Mus musculus = test: Emetogenic potential in surrogate emesis CD1 mouse model assessed as effect on xyclacine/ketamine-induced loss of righting reflex at 0.1 to 10 mg/kg, sc; format: ADME, organism-based; set-up: dose 0.1-10 mg/kg, route subcutaneous; conditions: in vivo
[3] = molecular target: T2, 3',5'-cyclic-AMP phosphodiesterase 4B (Homo sapiens, UniProt Q07343); test: Inhibition of human recombinant PDE4B2 assessed at 10 uM after 60 mins by IMAP fluorescence polarization assay
T2 sequence (Q07343 whole entry): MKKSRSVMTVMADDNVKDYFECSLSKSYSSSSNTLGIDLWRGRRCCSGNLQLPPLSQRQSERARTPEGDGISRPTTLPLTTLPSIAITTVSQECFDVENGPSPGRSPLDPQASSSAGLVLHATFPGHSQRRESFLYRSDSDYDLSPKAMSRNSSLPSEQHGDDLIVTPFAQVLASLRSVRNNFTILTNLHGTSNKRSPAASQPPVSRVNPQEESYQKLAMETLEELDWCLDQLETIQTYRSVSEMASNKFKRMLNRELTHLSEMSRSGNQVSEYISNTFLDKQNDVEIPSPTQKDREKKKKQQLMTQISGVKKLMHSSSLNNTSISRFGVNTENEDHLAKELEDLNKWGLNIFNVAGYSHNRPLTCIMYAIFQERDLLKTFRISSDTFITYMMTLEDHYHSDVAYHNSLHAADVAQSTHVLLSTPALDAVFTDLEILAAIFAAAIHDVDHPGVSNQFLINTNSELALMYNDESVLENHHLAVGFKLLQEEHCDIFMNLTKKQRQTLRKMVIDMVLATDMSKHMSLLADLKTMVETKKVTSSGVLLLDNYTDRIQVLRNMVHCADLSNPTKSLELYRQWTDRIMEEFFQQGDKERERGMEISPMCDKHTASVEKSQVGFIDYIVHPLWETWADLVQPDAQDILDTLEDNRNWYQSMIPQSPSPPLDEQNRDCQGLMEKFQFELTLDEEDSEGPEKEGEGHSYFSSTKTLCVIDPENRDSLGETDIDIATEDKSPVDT

Astrocyte = test: Inhibition of LPS-induced NO production in rat astrocytes treated for 1 hr at 10 uM before LPS challenge measured after 24 hrs by Griess assay; format: functional, cell-based
Procedure, shortened: (§2)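 After 2 days, cells were pretreated with compound (10 μM), then LPS (10 μg/mL) was added for 24 h. Nitrite in the supernatant was measured by Griess reagent (15 min, room temperature, absorbance 492/540 nm). Mean ± SD of three experiments.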

[4] = molecular target: T3, 3',5'-cyclic-AMP phosphodiesterase 7B (Homo sapiens, UniProt Q9NP56); test: Inhibition of human recombinant PDE7B assessed as inhibition of hydrolysis of [3H]cAMP at 10 uM after 20 mins by scintillation proximity assay; procedure, shortened: as §1
T3 sequence (Q9NP56 whole entry): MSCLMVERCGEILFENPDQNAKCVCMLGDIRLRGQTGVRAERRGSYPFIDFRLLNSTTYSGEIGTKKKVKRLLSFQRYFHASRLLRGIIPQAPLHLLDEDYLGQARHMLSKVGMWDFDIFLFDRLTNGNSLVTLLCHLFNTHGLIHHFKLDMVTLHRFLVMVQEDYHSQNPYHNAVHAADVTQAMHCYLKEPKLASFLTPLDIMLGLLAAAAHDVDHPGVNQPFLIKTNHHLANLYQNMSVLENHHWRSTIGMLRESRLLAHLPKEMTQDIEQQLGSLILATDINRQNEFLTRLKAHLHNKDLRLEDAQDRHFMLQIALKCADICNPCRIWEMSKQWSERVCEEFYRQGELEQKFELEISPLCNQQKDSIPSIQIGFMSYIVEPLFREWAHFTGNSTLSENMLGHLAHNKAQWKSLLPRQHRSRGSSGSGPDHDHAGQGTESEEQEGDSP

[5] = molecular target: T3, 3',5'-cyclic-AMP phosphodiesterase 7B; test: Inhibition of human recombinant PDE7B assessed as inhibition of hydrolysis of [3H]cAMP after 20 mins by scintillation proximity assay; procedure, shortened: as §1
SH-SY5Y = test: Cytoprotective activity against 6-OHDA-induced death of human SH-SY5Y cells pretreated for 1 hr at 10 uM measured 16 hrs post 6-OHDA challenge by MTT assay; format: functional, cell-based
Procedure, shortened: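 Human neuroblastoma SH-SY5Y grown in F12/EMEM with 2 mM glutamine, 1% nonessential amino acids and 15% FBS at 37 °C, 5% CO2. Semiconfluent cells pretreated 1 h with compound, then 6-OHDA (35 μM) added for 16 h. Viability by MTT (0.5 mg/mL, 4 h), SDS/HCl solubilisation, absorbance 595 nm. Mean ± SD of three experiments.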

Microglia = test: Inhibition of LPS-induced NO production in rat microglia treated for 1 hr at 10 uM before LPS challenge measured after 24 hrs by Griess assay; format: functional; procedure, shortened: as §2
[6] = molecular target: T4, 3',5'-cyclic-AMP phosphodiesterase 4D (Homo sapiens, UniProt Q08499); test: Inhibition of human recombinant PDE4D3 assessed at 10 uM after 60 mins by IMAP fluorescence polarization assay
T4 sequence (Q08499 whole entry): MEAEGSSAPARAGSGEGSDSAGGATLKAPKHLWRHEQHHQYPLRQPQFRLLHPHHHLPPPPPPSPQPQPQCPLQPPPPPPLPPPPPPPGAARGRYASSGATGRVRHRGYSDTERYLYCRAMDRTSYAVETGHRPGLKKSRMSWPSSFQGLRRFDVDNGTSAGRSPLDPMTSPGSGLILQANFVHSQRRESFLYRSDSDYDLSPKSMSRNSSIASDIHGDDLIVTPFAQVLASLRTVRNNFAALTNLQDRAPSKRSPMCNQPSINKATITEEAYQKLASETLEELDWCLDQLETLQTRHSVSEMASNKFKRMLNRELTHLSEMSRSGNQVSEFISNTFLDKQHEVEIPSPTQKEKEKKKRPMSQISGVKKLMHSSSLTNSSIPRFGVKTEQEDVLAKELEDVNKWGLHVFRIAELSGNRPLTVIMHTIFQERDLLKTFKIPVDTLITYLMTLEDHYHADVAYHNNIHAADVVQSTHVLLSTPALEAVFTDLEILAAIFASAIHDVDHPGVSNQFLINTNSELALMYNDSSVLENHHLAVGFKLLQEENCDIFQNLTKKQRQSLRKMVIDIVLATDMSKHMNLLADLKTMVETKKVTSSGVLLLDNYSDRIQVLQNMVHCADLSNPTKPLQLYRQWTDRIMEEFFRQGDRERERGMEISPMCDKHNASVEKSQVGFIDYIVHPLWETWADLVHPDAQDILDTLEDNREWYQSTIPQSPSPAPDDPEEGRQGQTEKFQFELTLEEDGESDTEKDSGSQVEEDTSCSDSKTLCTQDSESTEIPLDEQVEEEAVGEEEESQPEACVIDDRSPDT

[7] = molecular target: cGMP-inhibited 3',5'-cyclic phosphodiesterase 3A (Homo sapiens) (UniProt Q14432); test: Inhibition of human recombinant PDE3A assessed as inhibition of hydrolysis of [3H]cAMP at 10 uM after 20 mins by scintillation proximity assay; procedure, shortened: as §1
cGMP-inhibited 3',5'-cyclic phosphodiesterase 3A (Homo sapiens), sequence (Q14432 whole entry): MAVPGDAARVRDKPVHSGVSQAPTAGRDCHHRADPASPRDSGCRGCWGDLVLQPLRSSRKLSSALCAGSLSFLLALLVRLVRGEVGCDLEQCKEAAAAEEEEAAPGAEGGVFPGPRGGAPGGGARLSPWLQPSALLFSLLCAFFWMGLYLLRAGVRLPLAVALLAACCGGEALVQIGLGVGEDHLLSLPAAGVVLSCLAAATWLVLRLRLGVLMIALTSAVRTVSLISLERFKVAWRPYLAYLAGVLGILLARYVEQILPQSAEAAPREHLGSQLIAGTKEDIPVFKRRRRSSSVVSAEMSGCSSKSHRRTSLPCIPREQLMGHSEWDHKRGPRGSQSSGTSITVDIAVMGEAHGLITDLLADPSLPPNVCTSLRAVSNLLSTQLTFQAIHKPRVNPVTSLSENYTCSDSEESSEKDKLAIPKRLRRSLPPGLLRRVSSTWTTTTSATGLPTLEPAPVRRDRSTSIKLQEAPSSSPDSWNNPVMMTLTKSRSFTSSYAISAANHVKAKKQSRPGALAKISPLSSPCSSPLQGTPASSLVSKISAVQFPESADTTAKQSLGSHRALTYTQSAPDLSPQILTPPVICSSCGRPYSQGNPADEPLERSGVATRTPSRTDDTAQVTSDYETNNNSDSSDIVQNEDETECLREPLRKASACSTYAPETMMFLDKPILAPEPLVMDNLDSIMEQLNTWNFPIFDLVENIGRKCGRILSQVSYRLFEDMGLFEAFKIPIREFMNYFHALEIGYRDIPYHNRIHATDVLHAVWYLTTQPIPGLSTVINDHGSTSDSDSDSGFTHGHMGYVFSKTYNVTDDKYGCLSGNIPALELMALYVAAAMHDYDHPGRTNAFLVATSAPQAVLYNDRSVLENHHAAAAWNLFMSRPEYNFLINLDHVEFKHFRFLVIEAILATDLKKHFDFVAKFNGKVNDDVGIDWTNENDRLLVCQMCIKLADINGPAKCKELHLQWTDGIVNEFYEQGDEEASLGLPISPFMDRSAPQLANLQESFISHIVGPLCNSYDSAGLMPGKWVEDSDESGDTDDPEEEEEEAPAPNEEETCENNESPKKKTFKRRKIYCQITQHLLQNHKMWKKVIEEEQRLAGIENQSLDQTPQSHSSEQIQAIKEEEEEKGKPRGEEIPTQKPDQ

[8] = molecular target: T4, 3',5'-cyclic-AMP phosphodiesterase 4D; test: Inhibition of human recombinant PDE4D3 assessed after 60 mins by IMAP fluorescence polarization assay
[9] = molecular target: T2, 3',5'-cyclic-AMP phosphodiesterase 4B; test: Inhibition of human recombinant PDE4B2 assessed after 60 mins by IMAP fluorescence polarization assay

Structure (SMILES)	IC50 [1]	inhibition [2]	other results
CC(=O)c1ccc(Sc2ccncc2)c([N+](=O)[O-])c1	3.8 µM	56%	–
Nc1ccc(Sc2cc(Cl)ccc2[N+](=O)[O-])cc1	2.2 µM	71%	–
Nc1cccc(Sc2ccc([N+](=O)[O-])cc2Cl)c1	3.2 µM	78%	–
COc1cc(COC(=O)c2ccc(-c3ccccc3)o2)cc(OC)c1OC	–	–	IC50 (Phosphodiesterase 7): 5.17 µM; Activity (Mus musculus): Non-toxic
O=[N+]([O-])c1ccc(Cl)cc1Sc1ccccn1	7.98 µM	56%	–
Nc1ccc(Sc2ccc([N+](=O)[O-])cc2Cl)cc1	3.97 µM	83%	–
Nc1ccccc1Sc1sccc1[N+](=O)[O-]	4.27 µM	–	–
O=[N+]([O-])c1cc(Cl)c(Cl)cc1Sc1ccccc1Br	2.88 µM	49%	–
Nc1ccccc1Sc1ccc(Cl)cc1[N+](=O)[O-]	5.75 µM	69%	–
O=[N+]([O-])c1cc(Cl)ccc1Sc1ccccn1	3.6 µM	69%	–
O=[N+]([O-])c1ccsc1Sc1sccc1[N+](=O)[O-]	–	31%	–
CC(C)c1ccc(Sc2ccc(Cl)cc2[N+](=O)[O-])cc1	–	10%	–
c1ccc(-c2ccc(Sc3ccccn3)cc2)cc1	–	32%	–
COc1ccc(Sc2cccnc2)cc1	–	17%	–
Cc1cnc(Sc2ccncc2)c([N+](=O)[O-])c1	–	27%	–
O=[N+]([O-])c1cc(Cl)ccc1Sc1ccccc1Br	0.99 µM	79%	inhibition [3]: 30%; inhibition (Astrocyte): Active; inhibition [4]: 92%; IC50 [5]: 1410 nM; Activity (SH-SY5Y): Active; inhibition (Microglia): Active; inhibition [6]: 44%; inhibition [7]: 60%
Nc1ccc(Sc2ccc(Cl)cc2N)cc1	–	13%	–
CC(=O)Nc1ccc(Oc2ccc([N+](=O)[O-])cc2Cl)cc1	–	4%	–
O=[N+]([O-])c1ccc(Sc2ccccc2)c(Cl)c1	2.2 µM	74%	–
CC(=O)Nc1ccc(Sc2ccc(Cl)cc2[N+](=O)[O-])cc1	–	7%	–
CC(=O)NNc1ccccc1Sc1ccccc1Br	–	27%	–
O=[N+]([O-])c1ccc(SCc2ccccc2Br)c(Cl)c1	–	33%	–

Structure (SMILES)	IC50 [1]	inhibition [2]	other results
Nc1ccc(Cl)cc1Sc1ccccc1[N+](=O)[O-]	7.3 µM	–	–
Nc1ccc(Oc2ccc(Cl)cc2[N+](=O)[O-])cc1	3.3 µM	70%	–
Br.OCC/N=c1/nc(-c2ccccc2)n(-c2ccccc2)s1	–	–	IC50 (Phosphodiesterase 7): 1.11 µM; Activity (Mus musculus): Non-toxic
O=c1c2ccccc2[nH]c(=S)n1-c1ccccc1	4.68 µM	76%	–
c1cnc(Sc2ccncc2)nc1	–	12%	–
O=[N+]([O-])c1ccc(Cl)cc1Sc1ccncc1	1.88 µM	80%	–
O=[N+]([O-])c1cc(Cl)ccc1Sc1ccncc1	0.72 µM	91%	IC50 [8]: 3000 nM; inhibition [3]: 77%; inhibition (Astrocyte): Active; inhibition [4]: 76%; IC50 [5]: 13900 nM; Activity (SH-SY5Y): Active; inhibition (Microglia): Active; IC50 [9]: 4.4 µM; inhibition [6]: 74%; inhibition [7]: 33%
O=[N+]([O-])c1ccc(Sc2ccc(Br)cc2)c(Cl)c1	–	23%	–
O=[N+]([O-])c1ccc(Sc2ccc([N+](=O)[O-])cc2Cl)cc1	–	1%	–
O=[N+]([O-])c1ccc(Cl)cc1Sc1ccccc1Br	1.01 µM	69%	inhibition [3]: 6%; inhibition (Astrocyte): Active; inhibition [4]: 71%; IC50 [5]: 2200 nM; Activity (SH-SY5Y): Active; inhibition (Microglia): Active; inhibition [6]: 2%; inhibition [7]: 16%
O=[N+]([O-])c1ccc(Sc2ccc(Cl)cc2[N+](=O)[O-])cc1	–	6%	–
CC(C)c1ccc(Sc2ccc([N+](=O)[O-])cc2Cl)cc1	–	15%	–
O=[N+]([O-])c1ccc(Cl)cc1Sc1ccc(Br)cc1	–	36%	–
Nc1ccccc1Sc1cc(Cl)c(Cl)cc1[N+](=O)[O-]	6.48 µM	74%	–
Nc1ccccc1Sc1ccc([N+](=O)[O-])cc1Cl	8.77 µM	60%	–
CC(C)c1ccccc1Sc1ccc([N+](=O)[O-])cc1Cl	–	17%	–
O=[N+]([O-])c1cc(Cl)ccc1Sc1cccs1	1.6 µM	81%	–
Cc1cnc(Sc2ccc(-c3ccccc3)cc2)c([N+](=O)[O-])c1	–	2%	–
Nc1ccc(Sc2ccc([N+](=O)[O-])cc2C(F)(F)F)cc1	9.27 µM	63%	–
O=[N+]([O-])c1cc(Cl)ccc1Sc1ccc(Br)cc1	–	11%	–
O=[N+]([O-])c1cc(Cl)ccc1SCc1ccccc1Br	–	31%	–
CC(=O)Nc1ccc(Oc2ccc(Cl)cc2[N+](=O)[O-])cc1	–	17%	–

Structure (SMILES)	IC50 [1]	inhibition [2]	other results
Nc1cccc(Sc2ccncc2)c1	–	36%	–
Nc1ccc(Oc2ccc([N+](=O)[O-])cc2Cl)cc1	2.2 µM	77%	–
S=c1[nH]c2ccccc2c(=S)n1-c1ccccc1	–	–	IC50 (Phosphodiesterase 7): 1.04 µM; Activity (Mus musculus): Non-toxic
O=[N+]([O-])c1cc(Cl)ccc1Sc1ccccc1	1.5 µM	87%	inhibition [3]: 28%; inhibition (Astrocyte): Active; inhibition [4]: 74%; IC50 [5]: 1500 nM; Activity (SH-SY5Y): Active; inhibition (Microglia): Active; inhibition [6]: 13%; inhibition [7]: 46%
Nc1ccc(Sc2ccc([N+](=O)[O-])c(Cl)c2)cc1	1.47 µM	79%	inhibition [3]: 2%; inhibition (Astrocyte): Active; inhibition [4]: 42%; Activity (SH-SY5Y): Active; inhibition (Microglia): Active; inhibition [6]: 3%; inhibition [7]: 22%
Cc1cnc(Sc2cccc(N)c2)c([N+](=O)[O-])c1	–	3%	–
Nc1ccccc1Sc1ccc([N+](=O)[O-])cc1C(F)(F)F	–	42%	–
O=[N+]([O-])c1ccc(Sc2ccccc2Br)c(Cl)c1	2.14 µM	59%	–
CC(=O)Nc1ccc(Sc2ccc([N+](=O)[O-])cc2Cl)cc1	–	26%	–
CC(=O)Nc1ccccc1Sc1cc(Cl)ccc1[N+](=O)[O-]	2.1 µM	58%	inhibition [3]: 11%; inhibition [6]: 10%; inhibition [7]: 10%
Nc1ccccc1Sc1ccc(F)cc1[N+](=O)[O-]	–	38%	–
Nc1ccc(Sc2ccc(N)cc2Cl)cc1	6.5 µM	46%	–
c1ccc(Sc2ccncc2)cc1	–	44%	–
O=[N+]([O-])c1ccc(Sc2cccs2)c(Cl)c1	5.2 µM	69%	–
Nc1ccccc1Sc1cc(Cl)ccc1[N+](=O)[O-]	5.45 µM	66%	–
Nc1ccc(Sc2ccc(F)cc2[N+](=O)[O-])cc1	6.18 µM	64%	–
Cc1ccc([N+](=O)[O-])cc1S(=O)(=O)N(C)C	–	99%	IC50 [8]: 1280 nM; IC50 [9]: 1.8 µM; inhibition [7]: 0.43%
Nc1cccc(Sc2ccc(Cl)cc2[N+](=O)[O-])c1	5.69 µM	68%	–
COc1ccc(Sc2ccncc2)cc1	–	18%	–
CC(=O)Nc1ccccc1Sc1sccc1[N+](=O)[O-]	–	31%	–
